Compound activity from PubChem.
SR-BI DiI inh: mouse SR-BI HDL lipid transfer inhibition. ldlA[mSR-BI] CHO cells, DiI-HDL uptake fluorescence, 3 h. inhibition, % at 12.5 µM. Q61009. hit rate 0.96% among 320,000;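 active = mean replicate inhibition of at least 70% and a set share of replicates each scoring 70 or more; inconclusive = meets just one of the two criteria; inactive = fails both criteria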;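 note: 0% = median of neutral control wells and 100% = median of positive control wells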
Target sequence (Q61009 whole entry, looked up): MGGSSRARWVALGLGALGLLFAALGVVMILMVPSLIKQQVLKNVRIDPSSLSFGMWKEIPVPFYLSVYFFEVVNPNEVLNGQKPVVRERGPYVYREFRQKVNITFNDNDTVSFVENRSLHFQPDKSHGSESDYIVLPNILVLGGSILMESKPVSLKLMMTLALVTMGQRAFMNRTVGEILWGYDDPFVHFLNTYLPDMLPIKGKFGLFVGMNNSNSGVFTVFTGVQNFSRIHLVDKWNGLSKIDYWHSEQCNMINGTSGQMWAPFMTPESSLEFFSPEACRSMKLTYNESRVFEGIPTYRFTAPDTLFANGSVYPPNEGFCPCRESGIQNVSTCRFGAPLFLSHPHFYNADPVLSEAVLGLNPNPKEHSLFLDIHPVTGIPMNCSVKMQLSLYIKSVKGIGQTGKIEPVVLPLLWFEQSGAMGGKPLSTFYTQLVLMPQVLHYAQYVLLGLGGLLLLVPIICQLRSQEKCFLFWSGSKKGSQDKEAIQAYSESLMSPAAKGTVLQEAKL
AHR activator: human AHR activation | P35869 | AHR-responsive luciferase reporter cells, luminescence | activation, % at 5 µM | hit rate 2.5% among 320,000 | AID 2796; in the data active = activation above about 47%;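 note: 0% = vehicle wells and 100% = reference agonist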
SR-BI DiI-HDL act: SR-BI HDL lipid transfer activation; CHO ldlA[mSR-BI] cells, DiI-HDL uptake fluorescence, 3 h; 100 = double the neutral-control signal; activation, % at 12.5 µM; hit rate 0.096% among 320,000;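 active = mean replicate activation of at least 60% and every replicate at or above 60%; inconclusive = mean or all-replicate condition met, but not both; inactive = mean below 60% and not all replicates reaching 60%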;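 note: 0% = median plate neutral-control signal and 100% = twice that signal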
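Material: SR-BI-overexpressing, LDLR-lacking CHO cells; schedule: compound exposure 3 h, 37 °C; reagent: DiI-labelled HDL at 10 µg/mL final; technique: bottom-read fluorescence, 550/595 nm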
HIF act: HIF pathway transcriptional activation | activation, % at 7.5 µM (by protocol) | hit rate 0.32% among 300,000 | U2OS HRE-luciferase reporter, luminescence; normalized: DMSO 0%, desferrioxamine 100%;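 active = mean activation of at least 10% of the iron chelator positive control signal, with at least half of replicates also reaching 10%; inconclusive = mean and replicate majority disagree about reaching 10%; inactive = mean and most replicates under 10%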
FXN GAA850 act: increases GAA850 frataxin promoter reporter activity. AID 540364. HEK293 lucGAA850 FXN promoter luciferase reporter, 24 h; percent of 10 µM SAHA response. activation, % at 6 µM. hit rate 0.56% among 360,000;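 active = activation above the average of all compounds screened plus 3 SD, cutoff fixed separately per campaign, cut at about 7.5% in these data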;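 note: 0% = DMSO wells and 100% = 10 µM SAHA wells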
ABCB6 inh MLPCN: blocks the human ABCB6 transporter | K562-ABCB6 porphyrin accumulation, flow cytometry, 1 h; stronger effect = lower value | Q9NP58 | hit rate 0.19% among 360,000 | fluorescence ratio to DMSO, % at 10 µM;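 active = fluorescence ratio to DMSO below 75%, the collection mean minus 3 SD; inconclusive = too few cells collected in the well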;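 note: signal is porphyrin accumulated inside mitochondria; 100% equals median channel fluorescence of DMSO control wells; lower ratio means ABCB6 inhibition with less porphyrin fluorescence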
Starred values were filed as active, the others as inactive; u = inconclusive; x = no result given. Only some compounds are listed: those with a hit (about 3.9% of all), similar ones and a draw of the others.

SMILES	SR-BI DiI inh	AHR activator	SR-BI DiI-HDL act	HIF act	FXN GAA850 act	ABCB6 inh MLPCN
Cc1cc(-n2c(SCc3ccccc3F)nc3n[nH]c(C)c3c2=N)ccc1Cl	10.6	55.5*	-10.6	-0.7	2.3	97.0
Cc1ccc2nc(C)cc(Nc3ccc4c(c3)OCCO4)c2c1	6.8	69.4*	-6.8	-0.4	-5.3	95.0
CCCc1ccc(OCc2ccc(C(=O)Nc3cccc(C)n3)o2)c(OC)c1	3.0	59.8*	-3.0	0.0	5.4	98.0
CCCCn1nc(C(=O)NNC(=O)c2ccncc2)c2ccccc2c1=O	-4.3	4.2	4.3	-0.5	-2.0	96.0
COc1cc(SC)ccc1C(=O)Nc1ccc(C)cc1	61.0	24.9	-61.0	-0.1	3.6	102.0
COc1cc(OC)c(-c2nc3ccccc3s2)cc1OC	70.9*	22.3	-70.9	1.7	3.2	101.0
O=C(N/N=C/c1cc(Cl)ccc1O)c1ccncc1	115.4*	21.4	-115.4	26.5*	-5.7	95.0
C/C(=N\NC(=O)c1nnn(-c2nonc2N)c1-c1cccs1)c1cccnc1	-11.6	63.2*	11.6	0.3	-0.7	98.0
CCOc1ncccc1C(=O)Nc1ccc2c(C)cc(=O)oc2c1	34.3	45.2	-34.3	1.0	3.0	97.0
COC(=O)c1ccccc1NC(=O)Nc1cccs1	-9.9	7.5	9.9	-4.1	0.6	95.0
CCC(C)NC(=O)c1ccccc1NC(=O)/C(=C/c1ccc(OC)cc1)c1ccccc1 (centres undefined)	-2.0	-0.3	2.0	-1.1	0.0	93.0
CSc1ccccc1C(=O)NC(C)c1ccc(-n2ccnc2)cc1 (centres undefined)	3.9	67.1*	-3.9	0.2	1.3	92.0
COc1ccc(-c2csc(NC(=S)NC(=O)/C=C/c3ccco3)n2)cc1OC	75.9*	12.5	-75.9	-0.2	-3.0	99.0
COc1ccc(C(C)NC(=O)Cc2ccc(Br)cc2)cc1 (centres undefined)	21.3	2.1	-21.3	-0.4	0.7	104.0
CN(C)c1ccc(C(CNS(=O)(=O)c2ccc(F)cc2)c2c[nH]c3ccccc23)cc1 (centres undefined)	-2.3	57.0*	2.3	-0.4	1.6	104.0
Cc1cccc(-c2ncc(CN3CCN(CC(C)C)C(CCO)C3)cn2)c1 (centres undefined)	2.4	7.1	8.7	0.5	2.7	94.0
CCN1CCN(CC(=O)Nc2cc(F)ccc2C)CC1	-1.4	1.7	1.4	-42.5	1.1	101.0
O=C(CSCc1ccco1)c1cccs1	-16.6	1.4	16.6	1.5	3.7	112.0
O=C(Nc1cccc(-c2csc(Nc3cccc(C(F)(F)F)c3)n2)c1)c1cc([N+](=O)[O-])cc(C(F)(F)F)c1	106.6*	35.6	-106.6	-2.1	0.9	101.0
COC(=O)c1c(NC(=O)CCCC(=O)O)sc(C)c1C	-5.8	-0.1	5.8	-1.5	2.4	102.0
COc1ccc(/C(N)=N/OC(=O)C2CCCCC2)cc1	-5.3	-5.5	5.3	1.8	5.7	94.0
COc1cccc(/C=N/NC(=O)CNC(=O)C(c2ccccc2)c2ccccc2)c1O	13.9	3.2	-13.9	13.7*	-2.8	92.0
CCCCNC(=O)O[C@@H]1C[C@H]2CCCC(=O)N3CC[C@@H](C1)[C@@H]23	-28.7	0.8	28.7	-0.6	0.3	102.0
Cc1ccc(-n2nc(C)c(NC(=O)CCl)c2C)cc1C	19.9	51.6*	-19.9	-0.1	-5.9	107.0
Cc1nn(-c2ccccc2)c2sc(C(=O)NC3CCCCC3)cc12	49.7	24.3	-49.7	-18.1	0.0	98.0
SMILES	SR-BI DiI inh	AHR activator	SR-BI DiI-HDL act	HIF act	FXN GAA850 act	ABCB6 inh MLPCN
Cc1c(N=C2C(=O)Nc3ccccc32)c(=O)n(-c2ccccc2)n1C	x	11.1	x	0.1	-0.4	96.0
O=[N+]([O-])c1ccc(Cl)c(/C=N/n2c(COc3ccccc3)n[nH]c2=S)c1	5.6	2.2	-5.6	-0.8	1.6	103.0
CCOC(=O)c1c(Nc2ccccc2OCCOC)n[nH]c1C	15.3	48.2*	-15.3	-1.1	1.4	104.0
Cc1ccc(NC(=S)NNC(=O)c2ccccc2OC(F)F)cc1	-11.2	101.6*	11.2	2.9	-3.8	97.0
COc1cc(/C=C(\C#N)c2nc3ccccc3[nH]2)c([N+](=O)[O-])cc1OCc1ccccc1	84.9*	87.9*	-84.9	0.2	1.9	110.0
COc1ccc2c(c1)oc(=O)c1ccccc12	-35.9	0.2	35.9	1.1	4.0	96.0
COCOc1cccc(CN2CCC(C)(Oc3cccc(C#N)c3)C2)c1 (centres undefined)	x	x	x	x	0.4	100.0
CCOc1cc(/C=C(/C#N)c2nc3ccccc3[nH]2)ccc1OCc1ccc(C(=O)O)o1	15.0	16.1	-15.0	-0.3	-1.6	102.0
CCC(=O)Nc1ccc2c(c1)C(=O)N(C)C2=O	-2.8	-2.5	2.8	-0.2	0.4	105.0
COc1ccc(N2CCN(C(=O)c3c(Cl)cnn3C)CC2)cc1	-1.2	7.4	1.2	-0.2	2.2	112.0
O=C(NCc1ccccc1CN1CCCC1)c1ccc(Cl)c(S(=O)(=O)N2CCCC2)c1	-9.0	x	9.0	x	1.8	98.0
Cn1ccc2c(/C=C/c3ccc(F)cc3)cc3c(c21)C1CCC3C1 (centres undefined)	x	x	x	x	x	101.0
CCOn1c(-n2nc(C)cc2C)nc2ccccc2c1=O	-17.3	20.6	17.3	0.1	-2.1	91.0
Cc1cc(C(=O)Nc2cccc(S(=O)(=O)N3CCCC3)c2)c2ccccc2n1	37.7	1.9	-37.7	x	0.3	88.0
Cc1cc(NC(=O)C(C)SCC(=O)N(Cc2ccccc2)c2ccccc2)no1 (centres undefined)	-2.9	0.1	2.9	0.1	-3.1	102.0
C/C(=N\NC(=O)c1ccncc1)c1cccc(NC(=O)c2ccc(C(C)(C)C)cc2)c1	77.6*	1.0	-77.6	2.6	-1.0	102.0
COc1ccc(-c2cc3c(=O)n(CC(=O)N4CCCCC4)ncn3n2)cc1	-31.3	-1.0	31.3	-0.1	1.6	102.0
O=C(CNc1ccccc1)N/N=C/c1ccc2c(c1)OCO2	-19.8	52.7*	19.8	-0.1	0.2	97.0
Cc1ccc(C2CC(c3cccs3)=NN2C(=O)CSc2nc3ccccc3o2)cc1 (centres undefined)	-30.1	75.0*	30.1	-13.8	2.4	96.0
C/C(=N/N=C/c1ccccc1O)c1ccccc1O	1.5	10.7	-1.5	4.4	3.3	93.0
CC(=S)/C=C1\Sc2ccccc2N1C	-11.9	0.0	11.9	-0.4	-2.2	234.0
COc1ccc(NS(=O)(=O)c2cc(NC(=O)CCNC(=O)c3ccco3)ccc2OC)cc1	-7.7	x	7.7	x	0.3	102.0
FC(F)(F)c1cccc(-c2cc3nc(NCCCn4ccnc4)ccn3n2)c1	x	x	x	x	1.8	101.0
COc1ccc(NC(=S)Nc2cccc(C(C)=O)c2)cc1OC	73.4*	10.2	-73.4	1.2	-0.1	106.0
